A short description of test [1]: Oxygen radical absorption capacity. To be noted: TEAC units; X = EO or compound. The method, boiled down: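 Peroxyl radical (ROO) scavenging by the oils and individual components, following a published ORAC method, in triplicate. Data are mean ± SD, with significance by ANOVA/Tukey's HSD (p < 0.05).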
A short description of another test: Chelating power. To be noted: for ChP: EDTAE units, X = EO or compound. An outline of the steps:
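Ferrous ion chelation by essential oils and their major components, by a published method, in triplicate. Results are expressed as EDTA equivalents per volume of EO, mean ± SD, with ANOVA/Tukey's HSD (p < 0.05).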

Test [2] in a line: Thiobarbituric acid reactive substances. The following applies: BHTE units; X = EO or compound. An outline of the steps:
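TBARS formation by oxidation measured in soybean lecithin homogenate as lipid-rich medium, by a published method, in triplicate. Values are expressed as μmol BHTE/mL EO, mean ± SD, with ANOVA/Tukey's HSD (p < 0.05).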

The nature of test [3]: DPPH radical scavenging capacity. The following applies: TEAC units; X = EO or compound. The method, boiled down: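 DPPH radical scavenging by essential oils and individual components, by a published method, in triplicate. Values are expressed as μmol TE/mL EO and given as mean ± SD, with ANOVA/Tukey's HSD at p < 0.05.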
Another test is described as follows: Reducing power. The following applies: AAE units; X = EO or compound. An outline of the steps: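 Reduction of potassium ferricyanide by the oils and individual components, by a published method, in triplicate. Results are reported as ascorbic acid equivalents per volume of EO, mean ± SD, with ANOVA/Tukey's HSD (p < 0.05).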
For test [4], the target named is T1, lipoxygenase (LOX) (linoleate:oxygen oxidoreductase, EC 1.13.11.12) (Glycine max, UniProt P08170).
T1 sequence (P08170 1-839): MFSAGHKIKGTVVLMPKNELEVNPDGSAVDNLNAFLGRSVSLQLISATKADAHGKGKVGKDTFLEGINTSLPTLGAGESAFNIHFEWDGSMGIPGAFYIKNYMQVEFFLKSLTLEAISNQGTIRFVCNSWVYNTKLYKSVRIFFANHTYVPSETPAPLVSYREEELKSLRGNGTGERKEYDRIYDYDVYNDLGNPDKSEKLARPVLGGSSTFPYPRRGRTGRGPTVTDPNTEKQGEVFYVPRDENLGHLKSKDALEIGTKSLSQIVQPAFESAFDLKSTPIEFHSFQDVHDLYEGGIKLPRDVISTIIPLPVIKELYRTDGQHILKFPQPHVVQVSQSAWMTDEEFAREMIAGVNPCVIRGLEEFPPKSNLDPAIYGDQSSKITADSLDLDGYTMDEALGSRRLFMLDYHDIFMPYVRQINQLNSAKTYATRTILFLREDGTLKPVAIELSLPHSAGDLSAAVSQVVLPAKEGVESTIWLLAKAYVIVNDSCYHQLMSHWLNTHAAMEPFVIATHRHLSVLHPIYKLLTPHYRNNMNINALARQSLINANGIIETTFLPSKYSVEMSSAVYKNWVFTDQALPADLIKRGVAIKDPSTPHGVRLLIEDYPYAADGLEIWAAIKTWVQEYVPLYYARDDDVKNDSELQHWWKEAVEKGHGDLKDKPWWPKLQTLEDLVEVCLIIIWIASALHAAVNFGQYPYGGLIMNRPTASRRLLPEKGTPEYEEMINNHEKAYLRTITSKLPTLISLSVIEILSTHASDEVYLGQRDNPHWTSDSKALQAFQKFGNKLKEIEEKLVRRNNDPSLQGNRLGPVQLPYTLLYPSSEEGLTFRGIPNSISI
Kind of test: Lipoxygenase. Type of test: biochemical, Glycine max (soybean). The following applies: soybean LOX, linoleic acid substrate, 25 °C; mean ± SD.

Test [5] in a line: ABTS radical cation bleaching assay. To be noted: TEAC units; X = EO or compound. The method, boiled down:
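ABTS radical cation (ABTS•+) bleaching by essential oils and their individual components, run in triplicate by a published method. Results are given as mean ± SD, compared by ANOVA with Tukey's HSD (p < 0.05).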

This is an account of results in PMC9322249 (Journal of Food and Drug Analysis, 2017).

`CC(=O)OC1CC2CCC1(C)C2(C)C` (stereo not drawn) [bornyl acetate]: the ORAC result in test [1] is “N/D (Activity lower than 0.05 units at a maximum assay concentration of 100 mM)”. Besides, the ChP in the test “Chelating power” was 0.1 ± 0.0 μmol EDTAE/mL X. Besides, in test [2], the TBARS result is on record as “N/D (Activity lower than 0.05 units at a maximum assay concentration of 100 mM)”. Moreover, in test [3], the DPPH entry was “N/D (Activity lower than 0.05 units at a maximum assay concentration of 100 mM)”. The RdP entry in the test “Reducing power” was “N/D (Activity lower than 0.05 units at a maximum assay concentration of 100 mM)”. In addition, the “LOX inhibitory activity, IC50 of main commercially available compounds” value (“LOX inhibitory activity, IC50” for short) in test [4] is on record as 75 ± 3 μL (Compound)/L. The ABTS result in test [5] is listed as “N/D (Activity lower than 0.05 units at a maximum assay concentration of 100 mM)”.
As for `CC12CCC(CC1=O)C2(C)C` (stereo not drawn) [camphor], the ORAC result in test [1] was “N/D (Activity lower than 0.05 units at a maximum assay concentration of 100 mM)”. In addition, the ChP result in the test “Chelating power” is recorded as “N/D (Activity lower than 0.05 units at a maximum assay concentration of 100 mM)”. In test [2], the TBARS entry is reported as “N/D (Activity lower than 0.05 units at a maximum assay concentration of 100 mM)”. Besides, in test [3], the DPPH entry is “N/D (Activity lower than 0.05 units at a maximum assay concentration of 100 mM)”. Moreover, the RdP entry in the test “Reducing power” is reported as “N/D (Activity lower than 0.05 units at a maximum assay concentration of 100 mM)”. Moreover, the “LOX inhibitory activity, IC50” value in test [4] is 422 ± 13 μL (Compound)/L. Further, the ABTS result in test [5] is reported as “N/D (Activity lower than 0.05 units at a maximum assay concentration of 100 mM)”.
Regarding `C=C(C)[C@H]1CC=C(C)CC1` [limonene], the ORAC in test [1] is recorded as 0.8 ± 0.1 μmol TE/μL X. Besides, the ChP in “Chelating power” was 36.7 ± 2.3 μmol EDTAE/mL X. In addition, the TBARS entry in test [2] is “N/D (Activity lower than 0.05 units at a maximum assay concentration of 100 mM)”. Moreover, in test [3], the DPPH entry is on record as “N/D (Activity lower than 0.05 units at a maximum assay concentration of 100 mM)”. Moreover, in the test “Reducing power”, the RdP result was “N/D (Activity lower than 0.05 units at a maximum assay concentration of 100 mM)”. The “LOX inhibitory activity, IC50” value in test [4] is listed as 58 ± 5 μL (Compound)/L. The compound also had an ABTS in test [5] of 3.6 ± 0.2 μmol TE/mL X.
`C=CC(C)(O)CCC=C(C)C` (stereo not drawn) [linalool] yielded an ORAC in test [1] of 1.9 ± 0.1 μmol TE/μL X. In the test “Chelating power”, the “Chelating power (ChP), result in words” value is “high ChP” and the ChP is recorded as 541.6 ± 32.7 μmol EDTAE/mL X. Also, the TBARS entry in test [2] is recorded as “N/D (Activity lower than 0.05 units at a maximum assay concentration of 100 mM)”. For the same compound, the DPPH entry in test [3] is “N/D (Activity lower than 0.05 units at a maximum assay concentration of 100 mM)”. Also, the RdP result in “Reducing power” is “N/D (Activity lower than 0.05 units at a maximum assay concentration of 100 mM)”. The “LOX inhibitory activity, IC50” value in test [4] is recorded as 599 ± 8 μL (Compound)/L. In test [5], this compound gave an ABTS of 0.4 ± 0.0 μmol TE/mL X.
Regarding `Cc1ccc(C(C)C)cc1` [p-cymene], in test [1], the ORAC result is reported as “N/D (Activity lower than 0.05 units at a maximum assay concentration of 100 mM)”. Further, in the test “Chelating power”, the “Chelating power (ChP), result in words” value is on record as “high chelating activity” and the ChP came to 124.7 ± 9.8 μmol EDTAE/mL X. For the same compound, the TBARS entry in test [2] is recorded as “N/D (Activity lower than 0.05 units at a maximum assay concentration of 100 mM)”. The DPPH entry in test [3] is “N/D (Activity lower than 0.05 units at a maximum assay concentration of 100 mM)”. For the same compound, the RdP entry in the test “Reducing power” is “N/D (Activity lower than 0.05 units at a maximum assay concentration of 100 mM)”. In addition, the “LOX inhibitory activity, IC50” value in test [4] is reported as 79 ± 5 μL (Compound)/L. For the same compound, in test [5], the ABTS came to 0.6 ± 0.0 μmol TE/mL X.
On to `Cc1ccc(C(C)C)c(O)c1` [thymol], for which the ORAC in test [1] came to 2.1 ± 0.1 μmol TE/μL X. Moreover, in the test “Chelating power”, the “Chelating power (ChP), result in words” value is listed as “do not show any ChP” and the ChP result was “N/D (Activity lower than 0.05 units at a maximum assay concentration of 100 mM)”. In addition, in test [2], the TBARS is reported as 869.4 ± 255.2 μmol BHTE/mL X. Moreover, the DPPH in test [3] is given as 34.9 ± 2.1 μmol TE/mL X. This compound had a RdP in the test “Reducing power” of 3353.9 ± 133.4 μmol AAE/L X. Further, the “LOX inhibitory activity, IC50” value in test [4] was 23 ± 2 μL (Compound)/L. Also, the ABTS in test [5] is on record as 6897.1 ± 225.0 μmol TE/mL X.
